Assay results reported in ChEMBL document CHEMBL3297654, “Synthesis, antimicrobial and cytotoxic activities, and structure-activity relationships of gypsogenin derivatives against human cancer cells” (Eur J Med Chem, 2014).
Values after ≈ are worked out from the molar mass of the structure shown. Each block holds one molecule with its values, some of them ahead of it. Active and inactive are the calls of the source. The rule behind the calls is not given here.

Legend:
Bacillus subtilis [1] = assay: Antimicrobial activity against Bacillus subtilis ATCC 6633 for 24 hrs by microdillution method; type: functional
Procedure, shortened: (§1)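 Broth microdilution. Compound is dissolved in DMSO (2 mg/mL) and diluted in Mueller Hinton broth as two-fold serial dilutions from 256 to 0.125 µg/mL. Bacteria are pre-grown in nutrient broth at 30 °C, and the final inoculum is about 10^6 cfu/mL. Tests are incubated 37 °C for 24 h. MIC is the lowest concentration giving complete inhibition. Streptomycin is the positive control.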

Bacillus thuringiensis [2] = assay: Antimicrobial activity against Bacillus thuringiensis for 24 hrs by microdillution method; type: functional; procedure, shortened: as §1
Bacillus cereus [3] = assay: Antimicrobial activity against Bacillus cereus ATCC 11778 for 24 hrs by microdillution method; type: functional; procedure, shortened: as §1
HL-60 [4] = assay: Induction of apoptosis in human HL60 cells at 20 uM after 48 hrs by Hoechst 33258/propidium iodide staining based phase contrast microscopic analysis; type: functional
Procedure, shortened: (§2)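 Cells in 48-well plates treated with 0.5, 10, 20 or 40 µM for 24 and 48 h. Values are read at 48 h, 20 µM for test agents and 0.5 µM for controls. Staining is Hoechst 33258/propidium iodide double staining with fluorescence microscopy. Blue nuclei are viable or early-to-mid apoptotic, and pink nuclei are late apoptotic or necrotic. Apoptosis and necrosis are scored from chromatin condensation as % of cells. Cells are grown at 37 °C in 5% CO2 in RPMI, DMEM or McCoy's 5A with 10–15% heat-inactivated FCS.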

SAOS-2 [5] = assay: Induction of apoptosis in human Saos2 cells at 20 uM after 48 hrs by Hoechst 33258/propidium iodide staining based phase contrast microscopic analysis; type: functional; procedure, shortened: as §2
Caco-2 [6] = assay: Antiproliferative activity against human Caco2 cells after 24 and 72 hrs by MTT assay; type: functional, cell-based
Procedure, shortened: (§3)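 ATCC human cell lines are kept in RPMI, DMEM or McCoy's 5A with 10–15% heat-inactivated FCS at 37 °C and 5% CO2. They are seeded at 1×10^4–1×10^5 cells/mL in 48-well plates and exposed to 0.5, 10, 20 or 40 µM. Viability is read by MTT (590 nm) at 24 and 72 h. Growth is expressed relative to untreated cells and IC50 is fitted, in triplicate.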

[7] = tested on: Staphylococcus epidermidis; assay: Antimicrobial activity against Staphylococcus epidermidis ATCC 12228 assessed as zone of inhibition at 30 uL for 24 hrs at 37 degC by disk diffusion test; type: functional, organism-based
Procedure, shortened: (§4)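 Compound (30 µL of a fresh 1000 µg/mL DMSO stock) goes into a 6 mm well cut in Mueller Hinton agar inoculated with 0.1 mL broth culture adjusted to 0.5 McFarland (about 1×10^8 cells/mL). Plates are incubated 24 h at 37 °C, then zone of inhibition diameter is measured in mm.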

MCF7 [8] = assay: Induction of necrosis in human MCF7 cells at 20 uM after 48 hrs by Hoechst 33258/propidium iodide staining based phase contrast microscopic analysis; type: functional; procedure, shortened: as §2
Candida albicans = assay: Antimicrobial activity against Candida albicans ATCC 10231 assessed as zone of inhibition at 30 uL for 24 hrs at 30 degC by disk diffusion test; type: functional, organism-based
Procedure, shortened: (§5)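 Agar well diffusion on Mueller Hinton agar seeded with 0.1 mL broth culture (18–24 h), adjusted to 0.5 McFarland (about 1×10^8 bacteria or 1×10^6 yeast cells/mL). A 6 mm well is filled with 30 µL of compound from a fresh 1000 µg/mL DMSO stock. Plates are held at 30 °C for 24 h and inhibition zone diameter is read in mm.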

Bacillus cereus [9] = assay: Antimicrobial activity against Bacillus cereus ATCC 11778 assessed as zone of inhibition at 30 uL for 24 hrs at 30 degC by disk diffusion test; type: functional; procedure, shortened: as §5
Caco-2 [10] = assay: Induction of apoptosis in human Caco2 cells at 20 uM after 48 hrs by Hoechst 33258/propidium iodide staining based phase contrast microscopic analysis; type: functional; procedure, shortened: as §2
Saccharomyces cerevisiae = assay: Antimicrobial activity against Saccharomyces cerevisiae ATCC 9763 assessed as zone of inhibition at 30 uL for 24 hrs at 30 degC by disk diffusion test; type: functional, organism-based; procedure, shortened: as §5
Micrococcus luteus = assay: Antimicrobial activity against Micrococcus luteus ATCC 9341 assessed as zone of inhibition at 30 uL for 24 hrs at 30 degC by disk diffusion test; type: functional, organism-based; procedure, shortened: as §5
Bacillus subtilis [11] = assay: Antimicrobial activity against Bacillus subtilis ATCC 6633 assessed as zone of inhibition at 30 uL for 24 hrs at 30 degC by disk diffusion test; type: functional; procedure, shortened: as §5
Caco-2 [12] = assay: Induction of necrosis in human Caco2 cells at 20 uM after 48 hrs by Hoechst 33258/propidium iodide staining based phase contrast microscopic analysis; type: functional; procedure, shortened: as §2
Klebsiella pneumoniae = assay: Antimicrobial activity against Klebsiella pneumoniae ATCC 13882 assessed as zone of inhibition at 30 uL for 24 hrs at 37 degC by disk diffusion test; type: functional, organism-based; procedure, shortened: as §4
HL-60 [13] = assay: Induction of necrosis in human HL60 cells at 20 uM after 48 hrs by Hoechst 33258/propidium iodide staining based phase contrast microscopic analysis; type: functional; procedure, shortened: as §2
HeLa [14] = assay: Antiproliferative activity against human HeLa cells after 24 and 72 hrs by MTT assay; type: functional, cell-based; procedure, shortened: as §3
MCF7 [15] = assay: Antiproliferative activity against human MCF7 cells after 24 and 72 hrs by MTT assay; type: functional, cell-based; procedure, shortened: as §3
Escherichia coli = assay: Antimicrobial activity against Escherichia coli ATCC 25922 assessed as zone of inhibition at 30 uL for 24 hrs at 37 degC by disk diffusion test; type: functional, organism-based; procedure, shortened: as §4
HeLa [16] = assay: Induction of necrosis in human HeLa cells at 20 uM after 48 hrs by Hoechst 33258/propidium iodide staining based phase contrast microscopic analysis; type: functional; procedure, shortened: as §2
HT-29 [17] = assay: Induction of apoptosis in human HT-29 cells at 20 uM after 48 hrs by Hoechst 33258/propidium iodide staining based phase contrast microscopic analysis; type: functional; procedure, shortened: as §2
Candida tropicalis = assay: Antimicrobial activity against Candida tropicalis assessed as zone of inhibition at 30 uL for 24 hrs at 30 degC by disk diffusion test; type: functional, organism-based; procedure, shortened: as §5
SAOS-2 [18] = assay: Induction of necrosis in human Saos2 cells at 20 uM after 48 hrs by Hoechst 33258/propidium iodide staining based […] microscopic analysis; type: functional; procedure, shortened: as §2
[19] = Antiproliferative activity against human Saos2 cells after 24 and 72 hrs by MTT assay; type: functional, cell-based; settings: SAOS-2; procedure, shortened: as §3
HeLa [20] = assay: Induction of apoptosis in human HeLa cells at 20 uM after 48 hrs by Hoechst 33258/propidium iodide staining based phase contrast microscopic analysis; type: functional; procedure, shortened: as §2
MCF7 [21] = assay: Induction of apoptosis in human MCF7 cells at 20 uM after 48 hrs by Hoechst 33258/propidium iodide staining based phase contrast microscopic analysis; type: functional; procedure, shortened: as §2
HT-29 [22] = assay: Induction of necrosis in human HT-29 cells at 20 uM after 48 hrs by Hoechst 33258/propidium iodide staining based phase contrast microscopic analysis; type: functional; procedure, shortened: as §2
HL-60 [23] = assay: Antiproliferative activity against human HL60 cells after 24 and 72 hrs by MTT assay; type: functional, cell-based; procedure, shortened: as §3
Proteus vulgaris = assay: Antimicrobial activity against Proteus vulgaris ATCC 33420 assessed as zone of inhibition at 30 uL for 24 hrs at 37 degC by disk diffusion test; type: functional, organism-based; procedure, shortened: as §4
HT-29 [24] = assay: Antiproliferative activity against human HT-29 cells after 24 and 72 hrs by MTT assay; type: functional, cell-based; procedure, shortened: as §3
Enterococcus faecalis = assay: Antimicrobial activity against Enterococcus faecalis ATCC 29212 assessed as zone of inhibition at 30 uL for 24 hrs at 37 degC by disk diffusion test; type: functional, organism-based; procedure, shortened: as §4
Pseudomonas aeruginosa = assay: Antimicrobial activity against Pseudomonas aeruginosa ATCC 35032 assessed as zone of inhibition at 30 uL for 24 hrs at 37 degC by disk diffusion test; type: functional, organism-based; procedure, shortened: as §4
Bacillus thuringiensis [25] = assay: Antimicrobial activity against Bacillus thuringiensis assessed as zone of inhibition at 30 uL for 24 hrs at 30 degC by disk diffusion test; type: functional; procedure, shortened: as §5
Staphylococcus aureus = assay: Antimicrobial activity against Staphylococcus aureus ATCC 25923 assessed as zone of inhibition at 30 uL for 24 hrs at 37 degC by disk diffusion test; type: functional, organism-based; procedure, shortened: as §4
Salmonella typhimurium = assay: Antimicrobial activity against Salmonella typhimurium ATCC 14028 assessed as zone of inhibition at 30 uL for 24 hrs at 37 degC by disk diffusion test; type: functional, organism-based; settings: Salmonella enterica subsp. enterica serovar Typhimurium; procedure, shortened: as §4
Nakaseomyces glabratus = assay: Antimicrobial activity against Candida glabrata assessed as zone of inhibition at 30 uL for 24 hrs at 30 degC by disk diffusion test; type: functional, organism-based; procedure, shortened: as §5
Cyberlindnera jadinii = assay: Antimicrobial activity against Candida utilis ATCC 9950 assessed as zone of inhibition at 30 uL for 24 hrs at 30 degC by disk diffusion test; type: functional, organism-based; procedure, shortened: as §5

MIC (Bacillus subtilis [1]; ATCC 6633, 24 h): 64 µg/mL (≈ 110 µM)
MIC (Bacillus thuringiensis [2]): 64 µg/mL (≈ 110 µM)
MIC (Bacillus cereus [3]; ATCC 11778, 24 h): 64 µg/mL (≈ 110 µM)
Compound: CN[C@@H]1[C@H](O[C@H]2[C@H](O[C@H]3[C@H](O)[C@@H](O)[C@H](N=C(N)N)[C@@H](O)[C@@H]3N=C(N)N)O[C@@H](C)[C@]2(O)C=O)O[C@@H](CO)[C@H](O)[C@H]1O [STREPTOMYCIN]

IC50 (Caco-2 [6]): 36.5 µM
IC50 (HeLa [14]): 23.6 µM
IC50 (MCF7 [15]): 6.05 µM
MIC (Bacillus subtilis [1]): inactive
IC50 (HL-60 [23]): 6.21 µM
IC50 (HT-29 [24]): 15 µM
MIC (Bacillus thuringiensis [2]): inactive
MIC (Bacillus cereus [3]): inactive
Compound: CC1(C)CC[C@]2(C(=O)OCc3ccccc3)CC[C@]3(C)C(=CC[C@@H]4[C@@]5(C)CC[C@H](O)[C@@](C)(/C=N/NC(N)=S)[C@@H]5CC[C@]43C)[C@@H]2C1
Activity (HL-60 [4]): 2%
Activity (SAOS-2 [5]): 5%
diameter of the inhibition zone (DIZ) [7]: inactive
Activity (MCF7 [8]): 63%
diameter of the inhibition zone (DIZ) (Candida albicans): inactive
diameter of the inhibition zone (DIZ) (Bacillus cereus [9]): inactive
Activity (Caco-2 [10]): 4%
diameter of the inhibition zone (DIZ) (Saccharomyces cerevisiae): inactive
diameter of the inhibition zone (DIZ) (Micrococcus luteus): inactive
diameter of the inhibition zone (DIZ) (Bacillus subtilis [11]): inactive
Activity (Caco-2 [12]): 48%
diameter of the inhibition zone (DIZ) (Klebsiella pneumoniae): inactive
Activity (HL-60 [13]): 64%
diameter of the inhibition zone (DIZ) (Escherichia coli): inactive
Activity (HeLa [16]): 55%
Activity (HT-29 [17]): 2%
diameter of the inhibition zone (DIZ) (Candida tropicalis): inactive
Activity (SAOS-2 [18]): 41%
IC50 [19]: 6.97 µM
Activity (HeLa [20]): 5%
Activity (MCF7 [21]): 4%
Activity (HT-29 [22]): 32%
diameter of the inhibition zone (DIZ) (Proteus vulgaris): inactive
diameter of the inhibition zone (DIZ) (Enterococcus faecalis): inactive
diameter of the inhibition zone (DIZ) (Pseudomonas aeruginosa): inactive
diameter of the inhibition zone (DIZ) (Bacillus thuringiensis [25]): inactive
diameter of the inhibition zone (DIZ) (Staphylococcus aureus): inactive
diameter of the inhibition zone (DIZ) (Salmonella typhimurium): inactive
diameter of the inhibition zone (DIZ) (Nakaseomyces glabratus): inactive
diameter of the inhibition zone (DIZ) (Cyberlindnera jadinii): inactive
